Laboratory results: ChEMBL document CHEMBL1671716, “Antimicrobial susceptibility patterns for recent clinical isolates of anaerobic bacteria in South Korea” (2010)

Experiments:
[1] = tested on: Clostridium perfringens; assay: Antimicrobial activity against Clostridium perfringens assessed as percent susceptible isolates after 48 hrs by agar dilution method; type: functional
[2] = tested on: Actinomyces israelii; assay: Antimicrobial activity against Actinomyces israelii after 48 hrs by agar dilution method; type: functional
In short: (§1)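 MICs on clinical anaerobe isolates by the CLSI agar dilution method. Inoculum of 10^5 CFU applied with a Steers replicator. Plates incubated 48 h at 37°C in an anaerobic chamber.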

[3] = tested on: Hoylesella oralis; assay: Antimicrobial activity against Prevotella oralis assessed as percent susceptible isolates after 48 hrs by agar dilution method; type: functional
In short: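 CLSI agar dilution MIC testing of clinical isolates. 10^5 CFU spotted by replicator, plates incubated 48 h at 37°C in an anaerobic chamber. Susceptibility rates derived from the MICs.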

[4] = tested on: Prevotella intermedia; assay: Antimicrobial activity against Prevotella intermedia after 48 hrs by agar dilution method; type: functional
In short: (§2)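 CLSI agar dilution (M11-A7); inoculum 10^5 CFU applied by replicator; plates incubated anaerobically 48 h at 37°C. For piperacillin-tazobactam, tazobactam held constant at 4 μg/ml.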

[5] = tested on: Phocaeicola vulgatus; assay: Antimicrobial activity against Bacteroides vulgatus assessed as percent resistant isolates after 48 hrs by agar dilution method; type: functional
In short: (§3)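 CLSI agar dilution on recent Korean clinical anaerobe isolates. Inoculum 10^5 CFU per spot by replicator. Plates incubated in an anaerobic chamber at 37°C for 48 h. For piperacillin plus tazobactam, tazobactam was held constant at 4 μg/ml. Resistance and susceptibility rates derived from MICs.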

[6] = tested on: Porphyromonas asaccharolytica; assay: Antimicrobial activity against Porphyromonas asaccharolytica after 48 hrs by agar dilution method; type: functional; in short: as §2
[7] = tested on: Bifidobacterium sp.; assay: Antimicrobial activity against Bifidobacterium sp. after 48 hrs by agar dilution method; type: functional; in short: as §1
[8] = tested on: Phocaeicola vulgatus; assay: Antimicrobial activity against Bacteroides vulgatus after 48 hrs by agar dilution method; type: functional; in short: as §1
[9] = tested on: Parvimonas micra; assay: Antimicrobial activity against Peptostreptococcus micros after 48 hrs by agar dilution method; type: functional; in short: as §2
[10] = tested on: Eggerthella lenta; assay: Antimicrobial activity against Eubacterium lentum assessed as percent susceptible isolates after 48 hrs by agar dilution method; type: functional; in short: as §2
[11] = tested on: Eubacterium sp.; assay: Antimicrobial activity against Eubacterium sp. assessed as percent susceptible isolates after 48 hrs by agar dilution method; type: functional; in short: as §2
[12] = tested on: Eggerthella lenta; assay: Antimicrobial activity against Eubacterium lentum after 48 hrs by agar dilution method; type: functional; in short: as §2
[13] = tested on: Schaalia odontolytica; assay: Antimicrobial activity against Actinomyces odontolyticus assessed as percent resistant isolates after 48 hrs by agar dilution method; type: functional; in short: as §3
[14] = tested on: Bifidobacterium sp.; assay: Antimicrobial activity against Bifidobacterium sp. assessed as percent susceptible isolates after 48 hrs by agar dilution method; type: functional; in short: as §2
[15] = tested on: Schaalia odontolytica; assay: Antimicrobial activity against Actinomyces odontolyticus after 48 hrs by agar dilution method; type: functional; in short: as §1
[16] = tested on: Parabacteroides distasonis; assay: Antimicrobial activity against Bacteroides distasonis assessed as percent resistant isolates after 48 hrs by agar dilution method; type: functional; in short: as §3
[17] = tested on: Parabacteroides distasonis; assay: Antimicrobial activity against Bacteroides distasonis after 48 hrs by agar dilution method; type: functional; in short: as §1
[18] = tested on: Anaerococcus prevotii; assay: Antimicrobial activity against Anaerococcus prevotii assessed as percent susceptible isolates after 48 hrs by agar dilution method; type: functional
[19] = tested on: Eubacterium sp.; assay: Antimicrobial activity against Eubacterium sp. assessed as percent resistant isolates after 48 hrs by agar dilution method; type: functional; in short: as §3
[20] = tested on: Fusobacterium necrogenes; assay: Antimicrobial activity against Fusobacterium necrogenes after 48 hrs by agar dilution method; type: functional; in short: as §2
[21] = tested on: Peptostreptococcus anaerobius; assay: Antimicrobial activity against Peptostreptococcus anaerobius after 48 hrs by agar dilution method; type: functional; in short: as §2
[22] = tested on: Actinomyces israelii; assay: Antimicrobial activity against Actinomyces israelii assessed as percent susceptible isolates after 48 hrs by agar dilution method; type: functional
[23] = tested on: Clostridium perfringens; assay: Antimicrobial activity against Clostridium perfringens after 48 hrs by agar dilution method; type: functional
[24] = tested on: Actinomyces israelii; assay: Antimicrobial activity against Actinomyces israelii assessed as percent resistant isolates after 48 hrs by agar dilution method; type: functional; in short: as §3
[25] = tested on: Bacteroides thetaiotaomicron; assay: Antimicrobial activity against Bacteroides thetaiotaomicron assessed as percent susceptible isolates after 48 hrs by agar dilution method; type: functional
[26] = tested on: Bacteroides ovatus; assay: Antimicrobial activity against Bacteroides ovatus after 48 hrs by agar dilution method; type: functional; in short: as §1
[27] = tested on: Prevotella buccae; assay: Antimicrobial activity against Prevotella buccae assessed as percent resistant isolates after 48 hrs by agar dilution method; type: functional, Segatella buccae; in short: as §3
[28] = tested on: Peptoniphilus asaccharolyticus; assay: Antimicrobial activity against Peptoniphilus asaccharolyticus assessed as percent resistant isolates after 48 hrs by agar dilution method in presence of 4 ug/ml beta-lactamase inhibitor Tazobactam; type: functional; in short: as §3
[29] = tested on: Schaalia meyeri; assay: Antimicrobial activity against Actinomyces meyeri assessed as percent resistant isolates after 48 hrs by agar dilution method in presence of 4 ug/ml beta-lactamase inhibitor Tazobactam; type: functional; in short: as §3
[30] = tested on: Clostridioides difficile; assay: Antimicrobial activity against Clostridium difficile assessed as percent susceptible isolates after 48 hrs by agar dilution method in presence of 4 ug/ml beta-lactamase inhibitor Tazobactam; type: functional; in short: as §2
[31] = tested on: Bifidobacterium sp.; assay: Antimicrobial activity against Bifidobacterium sp. after 48 hrs by agar dilution method in presence of 4 ug/ml beta-lactamase inhibitor Tazobactam; type: functional
In short: (§4)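 MICs by CLSI agar dilution for piperacillin combined with tazobactam, with tazobactam held constant at 4 μg/ml. Clinical anaerobe isolates inoculated at 10^5 CFU by Steers replicator. Plates kept in an anaerobic chamber at 37°C for 48 h.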

[32] = tested on: Prevotella bivia; assay: Antimicrobial activity against Prevotella bivia after 48 hrs by agar dilution method in presence of 4 ug/ml beta-lactamase inhibitor Tazobactam; type: functional; in short: as §2
[33] = tested on: Bifidobacterium adolescentis; assay: Antimicrobial activity against Bifidobacterium adolescentis assessed as percent resistant isolates after 48 hrs by agar dilution method in presence of 4 ug/ml beta-lactamase inhibitor Tazobactam; type: functional; in short: as §3
[34] = tested on: Bacteroides caccae; assay: Antimicrobial activity against Bacteroides caccae assessed as percent resistant isolates after 48 hrs by agar dilution method in presence of 4 ug/ml beta-lactamase inhibitor Tazobactam; type: functional; in short: as §3
[35] = tested on: Schaalia meyeri; assay: Antimicrobial activity against Actinomyces meyeri after 48 hrs by agar dilution method in presence of 4 ug/ml beta-lactamase inhibitor Tazobactam; type: functional; in short: as §4
[36] = tested on: Bacteroides fragilis; assay: Antimicrobial activity against Bacteroides fragilis assessed as percent resistant isolates after 48 hrs by agar dilution method in presence of 4 ug/ml beta-lactamase inhibitor Tazobactam; type: functional; in short: as §3
[37] = tested on: Parvimonas micra; assay: Antimicrobial activity against Peptostreptococcus micros after 48 hrs by agar dilution method in presence of 4 ug/ml beta-lactamase inhibitor Tazobactam; type: functional; in short: as §2
[38] = tested on: Finegoldia magna; assay: Antimicrobial activity against Finegoldia magna after 48 hrs by agar dilution method in presence of 4 ug/ml beta-lactamase inhibitor Tazobactam; type: functional; in short: as §2
[39] = tested on: Hoylesella oralis; assay: Antimicrobial activity against Prevotella oralis assessed as percent susceptible isolates after 48 hrs by agar dilution method in presence of 4 ug/ml beta-lactamase inhibitor Tazobactam; type: functional

O=C(N[C@H](CO)[C@H](O)c1ccc([N+](=O)[O-])cc1)C(Cl)Cl [CHLORAMPHENICOL]
93%: Activity [18]
0.13 µg/mL: MIC [6] | MIC [20]
100%: Activity [1] | Activity [3]
0%: Activity [5] | Activity [13] | Activity [16] | Activity [19] | Activity [24] | Activity [27]
8 µg/mL: MIC90 [8] | MIC90 [17] | MIC90 [26]
98%: Activity [25]
1 µg/mL: MIC [2] | MIC50 [2] | MIC90 [4] | MIC [7] | MIC50 [7] | MIC [12] | MIC50 [12] | MIC [15] | MIC50 [15]
2 µg/mL: MIC90 [2] | MIC90 [7] | MIC50 [9] | MIC90 [9] | MIC90 [12] | MIC90 [15] | MIC50 [21] | MIC90 [21]
4 µg/mL: MIC [8] | MIC50 [8] | MIC [17] | MIC50 [17] | MIC50 [23] | MIC90 [23] | MIC [26] | MIC50 [26]
92%: Activity [10] | Activity [11] | Activity [14] | Activity [22]
0.5 µg/mL: MIC [4] | MIC50 [4]

CCN1CCN(C(=O)N[C@@H](C(=O)N[C@@H]2C(=O)N3[C@@H]2SC(C)(C)[C@@H]3C(=O)O)c2ccccc2)C(=O)C1=O [PIPERACILLIN]
11%: Activity [27]
7%: Activity [34]
100%: Activity [1] | Activity [30] | Activity [18] | Activity [39]
0.25 µg/mL: MIC50 [9] | MIC50 [37] | MIC50 [21] | MIC50 [23]
42%: Activity [25]
≤ 0.03 µg/mL: MIC50 [32]
1 µg/mL: MIC50 [2] | MIC50 [7] | MIC50 [12] | MIC50 [15]
4 µg/mL: MIC90 [32]
0%: Activity [28] | Activity [29] | Activity [33] | Activity [13] | Activity [19] | Activity [24]
128 µg/mL: MIC50 [8] | MIC50 [17] | MIC50 [26]
92%: Activity [10] | Activity [11] | Activity [14] | Activity [22]
0.06 µg/mL: MIC [6] | MIC [20] | MIC50 [38]
0.125 µg/mL: MIC90 [38]
78%: Activity [3]
51%: Activity [5] | Activity [16]
16 µg/mL: MIC90 [4] | MIC90 [9] | MIC90 [37] | MIC90 [21]
2%: Activity [36]
8 µg/mL: MIC90 [2] | MIC50 [4] | MIC90 [7] | MIC90 [31] | MIC90 [12] | MIC90 [15] | MIC90 [35]
0.5 µg/mL: MIC50 [31] | MIC50 [35] | MIC90 [23]
> 256 µg/mL: MIC90 [8] | MIC90 [17] | MIC90 [26]
